Results on 35 molecules are retold here after ChEMBL document CHEMBL2321740, “Arylazanylpyrazolone derivatives as inhibitors of mutant superoxide dismutase 1 dependent protein aggregation for the treatment of amyotrophic lateral sclerosis” (J Med Chem, 2013).

Calls of active or inactive are those of the source. The calls are words filed in the database; no cut-off is given here.

The nature of data set [1]: Inhibition of SOD1 mutant (unknown origin). The arrangement: species or system Homo sapiens.
Data set [2] can be described thus: (§1) Half life in mouse liver microsomes in presence of NADPH. The data set is classed as ADME, Microsome. The following applies: liver microsomes.
For data set [3], the system named is Liver. Nature of the data set: Half life in mouse liver microsomes in absence of NADPH. The data set is classed as ADME, Microsome. (In general: Microsomes from liver hold many membrane-bound enzymes, among them those of drug oxidation.)
The test system of data set [4] is Liver microsomes. Nature of the data set: Half life in human liver microsomes in absence of NADPH. In kind it is ADME, Microsome.
Data set [5] deals with Caco-2. Nature of the data set: Apparent permeability of the compound from basolateral to apical side in human Caco2 cells. In kind it is ADME, cell-based.
The subject of data set [6] is Caco-2. Nature of the data set: Apparent permeability of the compound from apical to basolateral side in human Caco2 cells. In kind it is ADME, cell-based. (Caco-2 cells form a polarised layer with tight junctions and transporters.)
In data set [7] the test system is Liver. The description is as §1. In kind it is ADME, Microsome. The following applies: microsomes.
Data set [8] in a line: Aqueous solubility of the compound. In kind it is physicochemical. As to conditions: buffer.
For data set [9], the system named is Liver microsomes. Nature of the data set: Half life in human liver microsomes in presence of NADPH. The data set is classed as ADME, Microsome.
Data set [10] relates to Caco-2. Nature of the data set: Efflux ratio of permeability from basolateral to apical side over apical to basolateral side in human Caco2 cells. The data set is classed as ADME, cell-based.
Data set [11] is described as follows: Inhibition of SOD1 mutant -induced cytotoxicity in assessed as recovery of neuronal activity at 10 uM after 24 hrs by fluorescence assay in presence of proteosome inhibitor MG132 relative to control. The arrangement: scale not given: the % may be the effect or the level left.
A short description of data set [12]: Inhibition of SOD1 mutant -induced cytotoxicity in cortical neurons after 24 hrs by fluorescence assay in presence of proteosome inhibitor MG132.
A further data set concerns PC-12. Nature of the data set: Inhibition of SOD1 mutant -induced cytotoxicity in rat PC12 cells after 24 hrs by fluorescence assay in presence of proteosome inhibitor MG132. The data set is classed as cell-based. The procedure, abridged: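 PC12 cells expressing G93A SOD1 seeded at 15000 cells/well, held 24 h, then given compound in 12-point dose-response, top concentration 32 μM, halved at each step. After 24 h with compound, MG132 added (final 100 nM). Viability read 48 h later: cells washed twice with PBS, Calcein-AM 1 μM final for 20 min at room temperature, fluorescence intensity measured.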

Take `O=c1[nH][nH]c2c1CCN(c1cc(Cl)cc(Cl)c1)C2`: the EC50 in data set [1] stood at 650 nM.

As for `C#CCN(Cc1cc(=O)[nH][nH]1)c1cc(Cl)cc(Cl)c1`, in [1], the EC50 was 1020 nM.

In [1], `CN(Cc1cc(=O)[nH][nH]1)c1ccc(Cl)c(Cl)c1` yielded a 50% effective concentration (EC50) of 420 nM.

Molecule `Cc1c(CN(C)c2cc(Cl)cc(Cl)c2)n(C)n(C)c1=O` came in with an EC50 in data set [1] of over 32000 nM.

In turn, `O=c1cc(CN(c2cc(Cl)cc(Cl)c2)C2CC2)[nH][nH]1` came in with an EC50 in data set [1] of 530 nM.

In [1], `CN(Cc1cc(=O)[nH][nH]1)c1ccc(C#N)cc1` showed a 50% effective concentration (EC50) of 1270 nM.

In data set [1], `O=c1cc(CN(Cc2ccccc2)c2cc(Cl)cc(Cl)c2)[nH][nH]1` yielded a concentration giving a half-maximal response (EC50) of 690 nM.

In [1], `CN(Cc1cc(=O)[nH][nH]1)c1ccc(Br)cc1` yielded a concentration giving a half-maximal response (EC50) of 710 nM.

`CN(CCc1cc(=O)[nH][nH]1)c1cc(Cl)cc(Cl)c1` came in with an EC50 in data set [1] of 1190 nM.

On to `CC(C)N(Cc1cc(=O)[nH][nH]1)c1cc(Cl)cc(Cl)c1`, for which the EC50 in data set [1] amounted to 610 nM.

Regarding `CN1N=C(CN(C)c2cc(Cl)cc(Cl)c2)C(C)(C)C1=O`, the EC50 in [1] was over 32000 nM.

In the case of `COc1cccc(N(C)Cc2cc(=O)[nH][nH]2)c1`, the 50% effective concentration (EC50) in [1] was 810 nM.

Molecule `O=c1cc(CN2CCc3ccccc32)[nH][nH]1` yielded an EC50 in [1] of 1060 nM.

In data set [1], `CN(Cc1cc(=O)[nH][nH]1)c1ccccc1Br` returned an EC50 of 1200 nM.

In the case of `CN(Cc1cc(=O)[nH][nH]1)c1ccc2ccccc2c1`, in data set [1], a half-maximal effect (EC50) was put at 830 nM.

As for `O=c1cc(COc2cc(Cl)cc(Cl)c2)[nH][nH]1`, the half-life in [2] worked out at 0.6 h. In data set [1], this molecule displayed an EC50 of 400 nM. Besides, the t1/2 stood at 1.85 h in the data set on Liver [3] and 2.88 h in the data set with Liver microsomes [4].

For the molecule `O=c1cc(CN(c2ccccc2)c2cc(Cl)cc(Cl)c2)[nH][nH]1`, in data set [1], the EC50 came out at 1310 nM.

For the molecule `O=c1cc(CNc2cc(Cl)cc(Cl)c2)[nH][nH]1`, the figures for the Papp in the data set on Caco-2 [5] and in the data set on Caco-2 [6] were 28.1 ×10⁻⁶ cm/s and 0.6 ×10⁻⁶ cm/s, respectively. Further, the t1/2 in the data set with Liver [7] was 0.5 h; with Liver [3], 1.67 h; with Liver microsomes [4], over 3 h; with Liver microsomes [9], 1.58 h. The solubility result in [8] is listed as “>= 150 uM”. This molecule had a concentration giving a half-maximal response (EC50) in [1] of 780 nM. For the same molecule, the Ratio in the data set on Caco-2 [10] turned out to be 47.1.

In the case of `CN(Cc1cc(=O)n(C)[nH]1)c1cc(Cl)cc(Cl)c1`, a half-maximal effect in data set [1] (EC50) was put at 750 nM.

Consider `CN(Cc1cc(=O)[nH][nH]1)c1cc(Cl)cc(Cl)c1`, for which the Papp stood at 7.6 ×10⁻⁶ cm/s in the data set on Caco-2 [5] and 2.2 ×10⁻⁶ cm/s with Caco-2 [6]. For the same molecule, the t1/2 is 0.417 h with Liver [7], over 3 h in the data set on Liver [3], over 3 h in the data set with Liver microsomes [4] and over 3 h in the data set on Liver microsomes [9]. The solubility result in [8] is reported as “>= 150 uM”. Moreover, the midpoint of the response in data set [1], the EC50, lay at 570 nM. In [11], the Activity is 100%. For the same molecule, the Ratio with Caco-2 [10] came to 3.5.

In data set [1], `CC(C)(C)N(Cc1cc(=O)[nH][nH]1)c1cc(Cl)cc(Cl)c1` registered an EC50 of 1270 nM.

Molecule `O=c1cc(CN2CCCc3ccccc32)[nH][nH]1` returned an EC50 in data set [1] of 800 nM.

Take `Cn1[nH]c(COc2cc(Cl)cc(Cl)c2)cc1=O`: the midpoint of the response in data set [1], the EC50, lay at 670 nM.

As for `CN(CCCc1cc(=O)[nH][nH]1)c1cc(Cl)cc(Cl)c1`, the result in data set [12] was inactive. For the same molecule, the response in data set [1] was half-maximal at 1450 nM (EC50). Further, in the data set on PC-12, the result was Active.

With `CN(Cc1cc(=O)[nH][nH]1)c1ccccc1`, the midpoint of the response in data set [1], the EC50, lay at 750 nM.

`CN(Cc1cc(=O)[nH][nH]1)c1cccc(Br)c1` yielded an EC50 in data set [1] of 750 nM.

Regarding `CN(Cc1cc(=O)[nH][nH]1)c1ccc(Cl)cc1`, the concentration giving a half-maximal response (EC50) in data set [1] was found to be 830 nM.

Molecule `CN(Cc1cc(=O)[nH][nH]1)c1ccc(Cl)cc1Cl` gave an EC50 in data set [1] of 290 nM.

Molecule `CN(Cc1cc(=O)[nH][nH]1)c1ccc(F)cc1` yielded an EC50 in data set [1] of 1400 nM.

The molecule `CN(Cc1cc(=O)[nH][nH]1)c1cccc2ccccc12` returned a half-maximal effective concentration (EC50) in data set [1] of 310 nM.

On to `CN(Cc1cc(=O)[nH]n1C)c1cc(Cl)cc(Cl)c1`, for which the concentration giving a half-maximal response (EC50) in data set [1] was over 32000 nM.

For the molecule `O=c1[nH][nH]c2c1CN(c1cc(Cl)cc(Cl)c1)CC2`, the result in [12] was inactive. The 50% effective concentration (EC50) in [1] was determined as 1450 nM. Also, the outcome in the data set on PC-12 was Active.

Turning to `CCN(Cc1cc(=O)[nH][nH]1)c1cc(Cl)cc(Cl)c1`, a half-maximal response in data set [1] (EC50) required 350 nM.

Consider `CN(Cc1cc(=O)n(C)n1C)c1cc(Cl)cc(Cl)c1`, for which, in data set [1], the EC50 is over 32000 nM.

`CN(Cc1cc(=O)n(Cc2ccccc2)[nH]1)c1cc(Cl)cc(Cl)c1` gave a concentration for a half-maximal effect (EC50) in data set [1] of 490 nM.

As a reminder, the EC50 is the concentration needed to bring the measured effect to its halfway point. In general, half-life refers to the time in which the quantity being followed falls by half. Broadly, the Papp is the rate of passage across a membrane or cell layer, normalised by area and donor concentration.
